Laboratory results reported in PubChem BioAssay AID651944 (The Scripps Research Institute Molecular Screening Center, 2012).
Activity calls are given as the source filed them.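 The calls were made as follows: active = IC50 at or below 10 µM; inactive = IC50 above 10 µM.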

System: E. coli V66 + mutant T4 phage, OD growth
Experiment: OD loss of phage-infected RecBCD+ E. coli – absorbance, round 2, counter-screen for AddAB inhibitor project, dose response (AID 651944)
In short: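 assay system = recBCD+ Escherichia coli strain V66 challenged with mutant T4 phage | schedule = compound preincubation 60 min, then phage 18 h, 37 °C | compound = 10-point threefold dilution series, top nominal 118.6 µM | benchmarks = high control ciprofloxacin, low control DMSO | signal = absorbance at 600 nm | replicates = triplicate | measure = IC50 from four-parameter curve fit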

## CCn1cc(C(=O)O)c(=O)c2cnc(N3CCN(C(=S)NC(=O)c4cccc(C)c4)CC3)nc21
  IC50: > 39.5 µM (inactive)

## CCn1cc(C(=O)O)c(=O)c2cnc(N3CCN(C(=S)NCc4ccccc4)CC3)nc21
  IC50: > 119 µM (inactive)

## CCn1cc(C(=O)O)c(=O)c2cnc(N3CCN(C(=S)Nc4ccccc4OC)CC3)nc21
  IC50: > 119 µM (inactive)

## CCn1cc(C(=O)O)c(=O)c2cnc(N3CCN(C(=S)Nc4cccc(C(F)(F)F)c4)CC3)nc21
  IC50: 77.8 µM (inactive)

## CCn1cc(C(=O)O)c(=O)c2cnc(N3CCN(C(=S)Nc4ccc(Cl)cc4)CC3)nc21
  IC50: 80.9 µM (inactive)

## CCn1cc(C(=O)O)c(=O)c2cnc(N3CCN(C(=S)Nc4ccccc4F)CC3)nc21
  IC50: > 119 µM (inactive)
